Converted amounts (≈) assume the structure as drawn. The source made the active and inactive calls. The rule behind the calls is not given here.
Experiments:
[1] = test system: Staphylococcus aureus; experiment: Antibacterial activity against Staphylococcus aureus ATCC 29213 assessed as inhibition of bacterial growth after 18 hrs by liquid microdilution method; assay type: functional; conditions: ATCC 29213, 18 h
Method in brief: (§1)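 Liquid microdilution. Overnight 37 °C cultures, E. coli ATCC 27856 in LB and S. aureus ATCC 29213 in TSB, diluted 1:1000 in the same medium and exposed to compound. Growth was taken from OD600 before and after 18 h at 37 °C. MIC50 is the read-out. Triplicate, normalized to an internal vehicle control.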

[2] = Inhibition of ribosome nascent peptide exit tunnel in Escherichia coli S30 extract assessed as inhibition of prokaryotic translation in presence of amino acids incubated for 20 mins by luciferase reporter gene assay
Method in brief: (§2)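 E. coli S30 cell-free extract with all amino acids, preincubated with compound for 20 min at room temperature. Luciferase control template added, translation run 60 min at 37 °C, then stopped by 5 min on ice. Luminescence was read after luciferin addition. IC50 from nonlinear fit, triplicate, normalized to vehicle control.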

[3] = Binding affinity to ribosome nascent peptide exit tunnel in rabbit reticulocyte extract assessed as inhibition of eukaryotic translation in presence of amino acids incubated for 20 mins by luciferase reporter gene assay; parameters: species or system Oryctolagus cuniculus
Method in brief: as §2, with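 “Nuclease-treated rabbit reticulocyte lysate” for “E. coli S30 cell-free extract”, “90” for “60”, “30” for “37”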

[4] = test system: Escherichia coli; experiment: Antibacterial activity against Escherichia coli ATCC 27856 assessed as inhibition of bacterial growth after 18 hrs by liquid microdilution method; assay type: functional; method in brief: as §1
[5] = test system: Staphylococcus aureus; experiment: Antibacterial activity against Staphylococcus aureus ATCC 29213 assessed as inhibition of bacterial growth after 18 hrs in presence of 50% bovine serum by liquid microdilution method; assay type: functional; conditions: ATCC 29213, 18 h
Method in brief: (§3)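 S. aureus ATCC 29213 overnight culture (37 °C) diluted 1:1000 in 50% bovine serum/broth and run by liquid microdilution. Growth was taken from OD600 change over 18 h at 37 °C to give MIC50, in triplicate against a vehicle control. The enhancement ratio is MIC50 without serum divided by MIC50 with serum.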

[6] = test system: Staphylococcus aureus; experiment: Ratio of MIC50 for Staphylococcus aureus ATCC 29213 in absence of 50% bovine serum to MIC50 for Staphylococcus aureus ATCC29213 in presence of 50% bovine serum; assay type: functional; method in brief: as §3
[7] = test system: Staphylococcus aureus; experiment: Antibacterial activity against Erm+ methicillin-resistant Staphylococcus aureus ATCC 33591 assessed as inhibition of bacterial growth after 18 hrs by liquid microdilution method; assay type: functional
Method in brief: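 MRSA grown overnight at 37 °C in Nutrient broth, diluted 1:1000 in the same medium, then plated with the compounds. Growth was judged by comparing OD600 before and after 18 h at 37 °C. MIC50 was taken by liquid microdilution. Vancomycin was the positive control. Each compound was run in triplicate and standardized against an internal vehicle control.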

| SMILES | MIC50 [1] | IC50 [2] | IC50 [3] | MIC50 [4] | MIC50 [5] | Ratio [6] | MIC50 [7] | MIC50 ([4]; ATCC 27856, 18 h) | MIC50 ([7]; ATCC 33591, 18 h) |
| --- | --- | --- | --- | --- | --- | --- | --- | --- | --- |
| CC[C@H]1OC(=O)[C@H](C)[C@@H](O[C@H]2C[C@@](C)(OC)[C@@H](O)[C@H](C)O2)[C@H](C)[C@@H](O[C@@H]2O[C@H](C)C[C@H](N(C)C)[C@H]2O)[C@](C)(O)C[C@@H](C)CN(Cc2ccc(-c3cn(CCc4c[nH]c5ccc(Cl)cc45)nn3)cc2)[C@H](C)[C@@H](O)[C@]1(C)O | 1.56 µg/mL (≈ 1.46 µM) | 586 nM | > 250000 nM | inactive | 1.56 µg/mL | 1 | inactive |  |  |
| CC[C@H]1OC(=O)[C@H](C)[C@@H](O[C@H]2C[C@@](C)(OC)[C@@H](O)[C@H](C)O2)[C@H](C)[C@@H](O[C@@H]2O[C@H](C)C[C@H](N(C)C)[C@H]2O)[C@](C)(O)C[C@@H](C)CN(CCCCc2cn(CCc3c[nH]c4ccc(F)cc34)nn2)[C@H](C)[C@@H](O)[C@]1(C)O | 0.78 µg/mL (≈ 0.765 µM) | 2600 nM | > 250000 nM |  | 0.16 µg/mL | 5 | inactive | 32 µg/mL (≈ 31.4 µM) |  |
| CC[C@H]1OC(=O)[C@H](C)[C@@H](O[C@H]2C[C@@](C)(OC)[C@@H](O)[C@H](C)O2)[C@H](C)[C@@H](O[C@@H]2O[C@H](C)C[C@H](N(C)C)[C@H]2O)[C@](C)(O)C[C@@H](C)CN(CCCCc2cn(CCc3c[nH]c4ccccc34)nn2)[C@H](C)[C@@H](O)[C@]1(C)O | 0.78 µg/mL (≈ 0.779 µM) | 540 nM | > 250000 nM |  | 0.078 µg/mL | 10 | inactive | 16 µg/mL (≈ 16 µM) |  |
| CC[C@H]1OC(=O)[C@H](C)[C@@H](O[C@H]2C[C@@](C)(OC)[C@@H](O)[C@H](C)O2)[C@H](C)[C@@H](O[C@@H]2O[C@H](C)C[C@H](N(C)C)[C@H]2O)[C@](C)(O)C[C@@H](C)CN(Cc2ccc(-c3cn(CCn4ccc5cc(Cl)ccc54)nn3)cc2)[C@H](C)[C@@H](O)[C@]1(C)O | 3.13 µg/mL (≈ 2.93 µM) | 1250 nM | > 250000 nM | inactive | 1.56 µg/mL | 2 | inactive |  |  |
| CC[C@H]1OC(=O)[C@H](C)[C@@H](O[C@H]2C[C@@](C)(OC)[C@@H](O)[C@H](C)O2)[C@H](C)[C@@H](O[C@@H]2O[C@H](C)C[C@H](N(C)C)[C@H]2O)[C@](C)(O)C[C@@H](C)CN(CCCCc2cn(CC)nn2)[C@H](C)[C@@H](O)[C@]1(C)O | 3.13 µg/mL (≈ 3.53 µM) | 1220 nM | > 250000 nM |  | 0.31 µg/mL | 10 | inactive | 32 µg/mL (≈ 36.1 µM) |  |
| CC[C@H]1OC(=O)[C@H](C)[C@@H](O[C@H]2C[C@@](C)(OC)[C@@H](O)[C@H](C)O2)[C@H](C)[C@@H](O[C@@H]2O[C@H](C)C[C@H](N(C)C)[C@H]2O)[C@](C)(O)C[C@@H](C)CN(CCCCc2cn(CCn3ccc4cc(Cl)ccc43)nn2)[C@H](C)[C@@H](O)[C@]1(C)O | 0.78 µg/mL (≈ 0.753 µM) | 490 nM | > 250000 nM |  | 0.16 µg/mL | 5 | inactive | 64 µg/mL (≈ 61.8 µM) |  |
| CN[C@H](CC(C)C)C(=O)N[C@H]1C(=O)N[C@@H](CC(N)=O)C(=O)N[C@H]2C(=O)N[C@H]3C(=O)N[C@H](C(=O)N[C@H](C(=O)O)c4cc(O)cc(O)c4-c4cc3ccc4O)[C@H](O)c3ccc(c(Cl)c3)Oc3cc2cc(c3O[C@@H]2O[C@H](CO)[C@@H](O)[C@H](O)[C@H]2O[C@H]2C[C@](C)(N)[C@H](O)[C@H](C)O2)Oc2ccc(cc2Cl)[C@H]1O [VANCOMYCIN] | 1.56 µg/mL (≈ 1.08 µM) |  |  |  | 1.56 µg/mL | 1 |  |  | 4 µg/mL (≈ 2.76 µM) |
| O=C(N[C@H](CO)[C@H](O)c1ccc([N+](=O)[O-])cc1)C(Cl)Cl [CHLORAMPHENICOL] |  |  |  |  |  |  |  | 4 µg/mL (≈ 12.4 µM) |  |

From ChEMBL document CHEMBL3600351, “Exploiting translational stalling peptides in an effort to extend azithromycin interaction within the prokaryotic ribosome nascent peptide exit tunnel” (Bioorg Med Chem, 2015)
